ChEMBL document CHEMBL2321868, “The discovery of novel potent trans-3,4-disubstituted pyrrolidine inhibitors of the human aspartic protease renin from in silico three-dimensional (3D) pharmacophore searches” (J Med Chem, 2013)
Calls of active or inactive are those of the source. No cut-off for these calls is given here.

What was measured:
[1] = biological target: T1, Adrenergic receptor alpha-1 (Homo sapiens, UniProt P35348+P25100+P35368); assay: Inhibition of alpha-1 adrenoceptor (unknown origin)
T1 sequence (P35348 whole entry): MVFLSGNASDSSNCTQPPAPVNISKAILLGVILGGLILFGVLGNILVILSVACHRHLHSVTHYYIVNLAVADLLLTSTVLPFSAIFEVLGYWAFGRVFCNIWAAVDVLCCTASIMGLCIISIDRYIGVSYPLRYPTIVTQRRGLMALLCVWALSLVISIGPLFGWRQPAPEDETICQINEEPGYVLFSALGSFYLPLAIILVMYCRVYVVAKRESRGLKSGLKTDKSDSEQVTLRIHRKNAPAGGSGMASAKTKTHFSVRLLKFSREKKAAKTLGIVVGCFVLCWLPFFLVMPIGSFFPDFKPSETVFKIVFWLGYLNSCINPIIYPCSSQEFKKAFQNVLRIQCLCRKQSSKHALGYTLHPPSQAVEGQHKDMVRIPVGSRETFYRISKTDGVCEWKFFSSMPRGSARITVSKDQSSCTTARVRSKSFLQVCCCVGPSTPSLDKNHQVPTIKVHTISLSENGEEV
T1 sequence (P25100 whole entry): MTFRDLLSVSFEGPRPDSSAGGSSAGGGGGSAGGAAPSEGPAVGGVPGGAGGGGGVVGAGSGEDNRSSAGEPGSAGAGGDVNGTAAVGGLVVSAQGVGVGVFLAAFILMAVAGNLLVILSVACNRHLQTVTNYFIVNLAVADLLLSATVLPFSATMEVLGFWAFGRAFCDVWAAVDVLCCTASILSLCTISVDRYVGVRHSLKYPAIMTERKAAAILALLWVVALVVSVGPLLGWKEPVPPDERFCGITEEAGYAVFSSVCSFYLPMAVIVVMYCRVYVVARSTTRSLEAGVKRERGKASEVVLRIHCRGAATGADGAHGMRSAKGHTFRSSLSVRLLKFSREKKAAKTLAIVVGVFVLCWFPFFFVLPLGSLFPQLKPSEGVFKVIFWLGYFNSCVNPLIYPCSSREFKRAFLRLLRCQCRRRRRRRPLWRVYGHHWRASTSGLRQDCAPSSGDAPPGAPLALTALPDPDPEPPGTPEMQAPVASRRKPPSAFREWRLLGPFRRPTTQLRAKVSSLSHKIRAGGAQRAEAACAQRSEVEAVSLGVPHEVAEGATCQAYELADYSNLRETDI
T1 sequence (P35368 whole entry): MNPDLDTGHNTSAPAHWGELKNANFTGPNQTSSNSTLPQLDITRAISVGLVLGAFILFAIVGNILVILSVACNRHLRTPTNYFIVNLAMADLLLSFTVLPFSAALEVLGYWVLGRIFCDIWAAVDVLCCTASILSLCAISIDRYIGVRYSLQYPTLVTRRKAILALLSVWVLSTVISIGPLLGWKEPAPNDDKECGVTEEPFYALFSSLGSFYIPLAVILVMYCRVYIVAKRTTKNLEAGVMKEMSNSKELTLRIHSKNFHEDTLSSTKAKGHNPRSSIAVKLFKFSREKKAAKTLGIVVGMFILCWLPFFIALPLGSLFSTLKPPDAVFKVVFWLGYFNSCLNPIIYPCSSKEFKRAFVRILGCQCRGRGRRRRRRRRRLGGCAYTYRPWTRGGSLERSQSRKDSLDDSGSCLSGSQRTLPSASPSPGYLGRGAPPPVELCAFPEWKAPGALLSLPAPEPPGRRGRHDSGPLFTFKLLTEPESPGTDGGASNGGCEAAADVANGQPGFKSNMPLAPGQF

Rattus norvegicus [2] = assay: Antihypertensive activity in double transgenic rat overexpressing human renin and human angiotensinogen assessed as reduction in mean arterial pressure at 30 mg/kg, po; assay type: functional, Artery
Procedure, shortened: (§1)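 Double-transgenic rats overexpressing human renin and human angiotensinogen, with telemetry. Each received a single oral dose of 6 or 30 mg/kg. The read-out was mean arterial pressure, reported as the peak change from dosing.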

[3] = Half life in jugular vein cannulated Sprague-Dawley rat at 2 mg/kg, iv by HPLC-MS analysis; assay type: ADME, organism-based; design: dose 2 mg/kg, route intravenous; conditions: in vivo
Procedure, shortened: (§2)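 Cannulated, fed Sprague–Dawley rats were given 2 mg/kg intravenously and 6 mg/kg orally. Oral bioavailability came from the two routes. t1/2, plasma clearance and Vdss were estimated. Oral Cmax and AUC were taken over 0–24 h.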

[4] = Volume of distribution at steady state in jugular vein cannulated Sprague-Dawley rat at 2 mg/kg, iv by HPLC-MS analysis; assay type: ADME, organism-based; design: dose 2 mg/kg, route intravenous; conditions: in vivo, read-out: Vdss; procedure, shortened: as §2
Cathepsin E = biological target: T2, Cathepsin E (Homo sapiens, UniProt P14091); assay: Inhibition of human recombinant cathepsin-E expressed in Escherichia coli using Ac- E-D(EDANS)-KPILFFRLG-K(Dabcyl)-E-Amid as substrate incubated for 1 hr prior to substrate addition measured after 1 hr by FRET-based enzymatic assay
T2 sequence (P14091 whole entry): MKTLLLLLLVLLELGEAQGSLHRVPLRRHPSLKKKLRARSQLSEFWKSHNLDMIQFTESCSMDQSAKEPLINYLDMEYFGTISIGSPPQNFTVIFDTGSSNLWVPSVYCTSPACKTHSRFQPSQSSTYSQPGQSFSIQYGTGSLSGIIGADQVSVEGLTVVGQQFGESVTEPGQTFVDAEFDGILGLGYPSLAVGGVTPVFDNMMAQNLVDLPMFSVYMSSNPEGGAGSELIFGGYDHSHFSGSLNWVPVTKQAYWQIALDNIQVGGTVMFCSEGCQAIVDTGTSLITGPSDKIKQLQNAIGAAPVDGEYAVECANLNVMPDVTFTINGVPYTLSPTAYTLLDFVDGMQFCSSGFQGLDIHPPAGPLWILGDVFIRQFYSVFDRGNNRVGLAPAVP

Rattus norvegicus [5] = assay: Antihypertensive activity in double transgenic rat overexpressing human renin and angiotensinogen assessed as reduction in mean arterial pressure at 6 to 30 mg/kg, po after 12 hrs; assay type: functional, organism-based; conditions: Artery; procedure, shortened: as §1
Renin = biological target: T3, Renin (Homo sapiens, UniProt P00797); assay: Inhibition of renin in human plasma using RE(EDANS)IHPFHLVIHTK(Dabcyl)R as substrate incubated for 1 hr prior to substrate addition measured after 2 hrs by FRET-based enzymatic assay
T3 sequence (P00797 whole entry): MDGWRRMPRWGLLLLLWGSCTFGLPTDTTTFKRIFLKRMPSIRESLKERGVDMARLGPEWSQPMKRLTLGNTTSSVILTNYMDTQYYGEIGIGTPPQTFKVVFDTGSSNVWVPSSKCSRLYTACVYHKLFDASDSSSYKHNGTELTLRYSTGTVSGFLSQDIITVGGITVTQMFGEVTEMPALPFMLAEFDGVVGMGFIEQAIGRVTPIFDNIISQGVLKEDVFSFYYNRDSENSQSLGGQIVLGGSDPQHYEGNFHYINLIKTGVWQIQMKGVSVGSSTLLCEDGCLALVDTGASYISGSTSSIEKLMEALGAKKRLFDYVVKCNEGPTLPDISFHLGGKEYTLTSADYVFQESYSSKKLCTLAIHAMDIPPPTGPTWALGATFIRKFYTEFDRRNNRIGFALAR
Procedure, shortened: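 Renin activity measured in the presence of human plasma by FRET cleavage of the quenched peptide substrate. IC50 is the half-maximal inhibition.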

[6] = Inhibition of human recombinant pepsin A expressed in Escherichia coli using Dabcyl-E-R-Nle-F-L-S-F-P-EDANS as substrate incubated for 1 hr prior to substrate addition measured after 1 hr by FRET-based enzymatic assay

IC50 [1]: > 1000 nM
half-life [3]: 2 h
Vd [4]: 2.8 L/kg
IC50 (Cathepsin E): > 30000 nM
IC50 (Renin): 300 nM
IC50 [6]: > 30000 nM
Compound: COCCCOc1cc(C(=O)N(C[C@@H]2CNC[C@H]2Cc2ccccc2)C(C)C)ccc1OC.Cl
Activity (Rattus norvegicus [2]): 35 mmHg
Activity (Rattus norvegicus [5]): Active
